Source: PubChem BioAssay (several laboratories)
Casp6 inh = human caspase-6 inhibitors, primary screen, biochemical, VEID-R110 fluorescence, single point, set 2 | P55212 | purified caspase-6, Z-VEID-R110 cleavage fluorescence | inhibition, % at 12.5 µM | hit rate 0.53% among 350,000 | AID 686996, 2013;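 active means mean inhibition across replicates at least about 35%, with every replicate also reaching that limit, limit read from the data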;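 further: 0% = median of neutral control wells and 100% = no fluorescence left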
NSD2 HMT inh = NSD2 histone methyltransferase inhibitors, primary screen, biochemical, AlphaScreen, single concentration, set 2; Histone-lysine N-methyltransferase NSD2 (Homo sapiens), O96028; NSD2 peptide methylation, 120 min; inhibition, % at 12.5 µM; hit rate 0.54% among 310,000; AID 743445, 2014; in the data active means inhibition above about 50%
LEDGF integ inh = blockers of LEDGF/p75-dependent integrase strand transfer – biochemical, TR-FRET, high throughput, primary screen | TR-FRET IN-LEDGF/p75 DNA integration, Eu/Cy5 | inhibition, % at 3.7 µM | hit rate 0.64% among 370,000 | AID 743269, 2014;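 active means inhibition above the screen-wide mean plus 3 SD, cut at about 13% in these data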;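 further: signal is the Cy5 over europium emission ratio at 671 and 618 nm; 0% = plate median of compound wells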
TDP2 absorb = human TDP2 enzyme inhibitors, primary screen, biochemical, epi absorbance, recombinant enzyme | Tyrosyl-DNA phosphodiesterase 2 (Homo sapiens), O95551 | T5PNP hydrolysis, p-nitrophenol absorbance 415 nm | inhibition, % at 12.8 µM | hit rate 0.34% among 370,000 | AID 720702, 2013;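 active means inhibition above the mean of all tested compounds plus 3 SD, set per campaign, cut at about 25% in these data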;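 further: 0% = DMSO with enzyme and 100% = buffer with substrate but no TDP2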
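Incubation: 2 h at 37 °C; Test system: recombinant human TDP2; Quantity: enzyme 120 nM; Read-out basis: percent inhibition; Medium: 50 mM Tris-HCl pH 7.5 with Mg2+, KCl, DTT, BSA; Repeats: single replicate; Compound: 12.8 µM single point, 1% DMSO; Signal: epi absorbance; Reagent: 5 mM T5PNP chromogenic substrate; Benchmarks: no-enzyme high, DMSO-plus-enzyme low.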
MBD2 DNA inh = inhibitors of MBD2 binding to methylated DNA, primary screen, biochemical, TR-FRET, DNA-binding domain, human | MBD2 binding to methylated oligonucleotide | AID 686964, 2013 | Methyl-CpG-binding domain protein 2 (Homo sapiens), Q9UBB5 | hit rate 0.31% among 370,000 | inhibition, % at 4.4 µM; in the data active means inhibition above about 13%
UHRF1 binding = UHRF1 methylated DNA binding inhibitors, primary screen, counter-screen for MBD2 inhibitor project, biochemical, TR-FRET, human UHRF1, single concentration | inhibition, % at 4.4 µM | E3 ubiquitin-protein ligase UHRF1 (Homo sapiens), Q96T88 | hit rate 0.75% among 370,000 | UHRF1 binding to methylated oligo; in the data active means inhibition above about 21%;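 further: UHRF1 SRA domain binding a hemimethylated CpG hairpin DNA probe; 0% = median of test compound wells and 100% = reference inhibitor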
Numbers without * were called inactive; · = no result given. A selection: hits, their analogues and other compounds. The true share with any hit is near 1.9%.

SMILES	Casp6 inh	NSD2 HMT inh	LEDGF integ inh	TDP2 absorb	MBD2 DNA inh	UHRF1 binding
CCN1/C(=C/c2ccc3cc(C)ccc3[n+]2CC)Sc2cc(C)c(C)cc21	-35	161*	2	-4	-2	12
NC(=O)COC(=O)CC1CC2CCC1C2 (stereo not drawn)	2	0	12	0	2	21*
Cc1ccc(NC(=O)c2nc[nH]c2C(=O)Nc2ccccc2F)cc1	-1	·	6	-6	1	1
COc1nc(N)c(S(=O)(=O)c2ccccc2)cc1C#N	·	1	-4	-8	0	23*
c1ccc(CCNc2ccc3ncc(-c4cccc5ccccc45)n3n2)nc1	57*	-1	4	-2	-3	-1
Oc1ccc(C=Nc2cccc3ccccc23)c(O)c1	1	10	12	16	-7	-12
O=C(CSc1nnc(Nc2ccccc2F)s1)NC(=O)CN1CCCC1=O	42*	4	3	-2	2	3
CC(SC(=S)N1CCCC1)C(=O)O (stereo not drawn)	-3	-1	0	2	3	24*
COC(=O)CSc1nc(SC)nc2c1sc1nc(-c3ccco3)c3c(c12)CC(C)(C)OC3	1	·	3	-7	2	24*
CCOc1ccc2ccccc2c1/C=N/NC(=O)CNC(=O)Cc1ccccc1	2	1	-1	-15	2	23*
C[C@@H]1CN([C@H](C)CO)C(=O)c2cc(-c3ccccc3F)cnc2O[C@H]1CN(C)Cc1ccccc1F	-3	·	·	·	·	·
C[C@@H]1CCCCO[C@@H](CN(C)C(=O)Nc2cccc3ccccc23)[C@H](C)CN([C@H](C)CO)C(=O)c2cc(NS(=O)(=O)c3cccs3)ccc2O1	-2	·	·	·	·	·
Cc1ccc(NC(=O)CN2C(=O)S/C(=C\c3cc(C)n(C)c3C)C2=O)cc1	·	·	3	-8	0	-4
COC(=O)c1ccc(CSc2nc3sc(C(=O)O)c(C)c3c(=O)[nH]2)cc1	3	1	-2	-4	-3	2
CCCc1nc2c(C)cc(Br)cn2c1Cc1cccc(Cl)c1	0	·	0	2	9	24*
COc1ccc(-c2cc(-c3ccco3)[nH]c(=O)c2C#N)cc1OC	38*	·	4	6	-5	1
O=C(C[C@@H]1C[C@H]2c3cc(NS(=O)(=O)c4ccc(F)cc4)ccc3O[C@H]2[C@H](CO)O1)N1CCCCC1	2	·	·	·	·	·
COc1cccc(NC(=O)N[C@@H]2CC[C@H](CC(=O)N3CCN(C)CC3)O[C@@H]2CO)c1	1	·	·	·	·	·
COc1ccc(NCC(=O)Nc2cccc(S(=O)(=O)N3CCCC3)c2)cc1Cl	-3	-2	5	-12	-2	26*
Cc1occc1-c1nnc(SCC(=O)Nc2nc3ccccc3s2)o1	·	-1	3	-3	-1	23*
COc1cccc(NS(=O)(=O)c2ccc3c(c2)NC(=O)CC(=O)N3)c1	99*	-1	-2	-6	6	5
CCN1CCc2nc3ccccc3c(C(=O)Nc3ccc(F)cc3)c2C1	-4	24	0	4	3	14
O=C(COC(=O)c1ccc([N+](=O)[O-])o1)Nc1nc2ccccc2s1	6	5	1	2	-1	29*
O=C1c2ccccc2[C@@H]2C[C@@H](O)[C@H](Nc3cccc4ccccc34)CCN12	39*	·	8	24	-12	-9
Cc1ccc(OCC(=O)Nc2nnc(S(=O)(=O)N3CCCCCC3)s2)cc1	-2	·	-5	1	-3	-2
SMILES	Casp6 inh	NSD2 HMT inh	LEDGF integ inh	TDP2 absorb	MBD2 DNA inh	UHRF1 binding
O=S(=O)(c1ccc(Cl)nc1)N1CCc2ccccc21	-1	-7	1	6	2	42*
O=C(C[C@@H]1C[C@H]2c3cc(NC(=O)Nc4ccccc4F)ccc3O[C@H]2[C@H](CO)O1)NCc1ccc2c(c1)OCO2	-1	·	·	·	·	·
C[C@@H]1CN([C@H](C)CO)C(=O)c2cc(NS(=O)(=O)c3ccc(F)cc3)ccc2O[C@@H]1CN(C)Cc1ccc(Oc2ccccc2)cc1	3	·	·	·	·	·
COc1ccc(NC(=O)N(C)C[C@H]2Oc3ncc(C#C[C@H](C)O)cc3C(=O)N([C@H](C)CO)C[C@@H]2C)cc1	1	·	·	·	·	·
COc1ccc(N2C(=O)N3[C@H](c4ccc(Cl)cc4)[C@@H]4C(=O)N(C5CCCCC5)C(=O)[C@@H]4[C@]3(C)C2=O)cc1	1	·	1	10	7	22*
COC(=O)c1ccc(=O)c2nc3/c(=C/O)c(O)cc(=O)c3[nH]c12	66*	·	52*	3	7	21*
CCC[C@@H](/C=C/C(=O)OC(C)(C)C)Sc1ccc(C(C)(C)C)cc1	·	·	0	3	-3	3
CCSc1nnc(NC(=O)c2ccccc2C)s1	0	-2	1	-6	0	24*
NCC[C@@H]1CC[C@@H](NC(=O)C2CC2)[C@H](CO)O1	2	·	·	·	·	·
CC1=NOC(=O)/C1=C\c1ccc(-c2cccc(Cl)c2)o1	·	0	·	·	·	·
CCNC(=O)Nc1ccc2c(c1)C(=O)N(C)[C@@H]1CC[C@@H](CC(=O)NCCOC)O[C@H]1CO2	-1	·	·	·	·	·
Cn1cc(Cl)c(-c2n[nH]c(=S)n2-c2ccccc2)n1	·	-1	-2	2	-2	2
CN(C)CC(=O)N1[C@@H]2c3ccc(-c4cccnc4)c(=O)n3C[C@H]1[C@H](CO)[C@H]2C(=O)NC1CCC1	-1	·	·	·	·	·
C=CCNC(=S)N1CCC(C(=O)c2ccc(Cl)cc2)CC1	64*	1	0	19	5	-2
COCCCn1cc(CN(C)C2CN(Cc3cn(CCCOC)nn3)S(=O)(=O)C2)nn1 (stereo not drawn)	-1	·	2	8	8	24*
Cn1c(SCC(=O)NC2CCCC2)nnc1-c1ccccn1	-3	8	-2	20	-1	3
CCCNC(=O)C[C@H]1CC[C@@H]2[C@@H](COc3ccc(NC(=O)NC(C)C)cc3C(=O)N2C)O1	-3	·	·	·	·	·
CN(c1cccc(NC(=O)c2ccc(C(C)(C)C)cc2)c1)S(C)(=O)=O	-1	-2	2	-3	3	23*
O=C(CN1CCCCCC1)Nc1cc(C(F)(F)F)ccc1Cl	-2	-2	-1	7	0	1
